An excerpt weighted towards active compounds, which were near 2.3% of everything screened.
TRPC6 act: mouse TRPC6 channel activators, primary screen, cell-based, HEK293, membrane potential dye. HEK293-TRPC6 membrane potential dye fluorescence; stronger effect = higher value. 0.13% of 310,000 active. B-score at 10 µM;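 active = B-score of the integrated fluorescence ratio above library mean plus 3 SD, and starting fluorescence ratio within library mean plus 5 SD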;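 also: higher score means more depolarization so channel activation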
TRPC6 inh: mouse TRPC6 channel inhibitors, primary screen, cell-based, HEK293, membrane potential dye | Short transient receptor potential channel 6 (Mus musculus), Q61143 | ACh-evoked depolarization; stronger effect = lower value | B-score at 10 µM | 1.1% of 310,000 active | AID 2553, 2010;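 active = B-score under library mean minus 3 SD, initial fluorescence not abnormally high, positive integrated signal ratio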;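 also: B-score derived from integrated fluorescence ratio over the kinetic read; more negative B-score means stronger inhibition of depolarization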
TRPC4 act: activators of mouse TRPC4 channel, primary screen, Fluo4 calcium, HEK293 TRPC4beta/mu-opioid cells; 0.49% of 310,000 active; AID 2237, 2010; Fluo4 calcium fluorescence; stronger effect = higher value; Short transient receptor potential channel 4 (Mus musculus), Q9QUQ5; B-score at 10 µM;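 active = B-score above 5 SD of library B-scores, and initial fluorescence ratio not above library mean plus 5 SD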;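 also: positive B-score marks a calcium rise read as TRPC4 activation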
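Material: HEK293 stable line with TRPC4beta plus mu-opioid receptor; technique: Fluo4 calcium-sensitive dye fluorescence, kinetic, 1 Hz baseline; timing: Fluo4 dye loading 45 min at room temperature, 110 s recording; controls: assay buffer as low control, maximal DAMGO as high control; read-out: integrated baseline-normalised fluorescence ratio, converted to per-well B score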
TRPC4 inh: inhibitors of mouse TRPC4 channel, primary screen, Fluo4 calcium, HEK293 TRPC4beta/mu-opioid cells. DAMGO-evoked Fluo4 calcium flux; stronger effect = lower value. B-score at 10 µM. AID 2247, 2010. 0.39% of 300,000 active;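 active = B-score over 3 SD under the library average, no early fluorescence shift, positive overall ratio signal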
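Assay system: HEK293 cells with stable TRPC4beta plus mu-opioid receptor expression; Probe or stimulus: DAMGO in two steps, submaximal then maximal; Dosing: single-point compound dosing; Measured by: Fluo4 calcium-dye fluorescence, kinetic read; Read-out basis: B score from integrated Fluo4 fluorescence ratio.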
TRPC4 PAM: positive allosteric modulators of TRPC4, primary screen, cell-based, mouse TRPC4beta, HEK293 mu-opioid, Fluo-4 calcium | Short transient receptor potential channel 4 (Mus musculus), Q9QUQ5 | DAMGO EC20, Fluo-4 Ca2+ flux; stronger effect = higher value | B-score at 10 µM | 0.42% of 310,000 active;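 active = B-score of calcium response area above 5 SD of library B-scores, with initial fluorescence ratio within 5 SD of library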
TRPC4 sel inh 2: second check of whether TRPC6 inhibitors also affect mouse TRPC4; shares compounds with TRPC6 inh; HEK293 TRPC4/MOR, membrane potential dye fluorescence; channel activated by saturating DAMGO dose; inhibition, % at 10 µM; 42% of 920 active; AID 2776;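 active = compounds whose fluorescence signal differed from control wells by over 3 SD, either direction, in both duplicate plates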
TRPC4 spec: mouse TRPC4 modulation by TRPC6 hits, confirmation, selectivity assay for TRPC6 inhibitor project, cell-based, HEK293 TRPC4/mu-opioid, membrane potential dye; activity change, negative = inhibition, % at 10 µM; membrane potential fluorescence; shares compounds with TRPC6 inh; 61% of 920 active; AID 2777, 2010;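 active = rise or fall in signal beyond 3 SD of buffer-only wells in both replicate plates, either sign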;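 also: integrated kinetic ratio of fluorescence range over baseline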
HEK293 MPD ctr 2-1: nonspecific membrane potential effects, parental HEK293, confirmation, counter-screen for TRPC6 inhibitor project, cell-based, second counter screen; shares compounds with TRPC6 inh; parental HEK293 membrane potential dye fluorescence; maximal acetylcholine challenge after compound addition; signal change vs control, % at 10 µM; 31% of 920 active; AID 2779, 2010;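 active = membrane potential signal moving either way by over 3 SD of the maximum-effect control, in both duplicate plates, meaning non-specific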
HEK293 MPD ctr-1: membrane potential modulation in parental HEK293, confirmation, counter-screen for TRPC6 inhibitor project, cell-based; membrane potential signal change, % at 10 µM; AID 2780, 2010; 60% of 920 active; shares compounds with TRPC6 inh; parental HEK293 membrane potential dye fluorescence;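 active = membrane potential signal shifting up or down by more than 3 SD of buffer-only wells, on both duplicate plates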
HEK293 MPD ctr-2: parental HEK293 membrane potential modulation, confirmation, counter-screen for TRPC6 modulator project, cell-based; shares compounds with TRPC6 inh; membrane potential dye fluorescence; membrane potential signal change, % at 10 µM; 51% of 2,400 active; AID 488924, 2010;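 active = membrane potential signal moves up or down beyond 5 SD from buffer-only wells, on both duplicate plates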
HEK293 MPD ctr 2-2: second check of TRPC6 modulator effects in parental HEK293 cells; shares compounds with TRPC6 inh; membrane potential dye fluorescence; after compound, maximal acetylcholine stimulation; inhibition, % at 10 µM; 14% of 2,400 active;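 active = membrane potential signal drops by more than 5 SD from the mean control signal, in both duplicate plates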
TRPC4/MOR mod: TRPC4 modulation by TRPC6 hit compounds, confirmation, selectivity assay for TRPC6 modulator project, cell-based, HEK293 TRPC4/mu-opioid, membrane potential dye, mouse; shares compounds with TRPC6 inh; percent change from control (negative = decrease, positive = increase), % at 10 µM; 69% of 2,400 active; AID 488927, 2010; membrane potential fluorescence;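 active = membrane potential signal moved up or down beyond 5 SD of buffer control wells, in both duplicate plates, actives on both sides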
TRPC4 ctr inh 2: mouse TRPC4 off-target activity of TRPC6 modulators, second screen. shares compounds with TRPC6 inh. HEK293 TRPC4/mu-opioid, membrane potential dye fluorescence; stimulated with maximal-effect DAMGO. inhibition, % at 10 µM. 55% of 2,400 active;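 active = drop in membrane potential signal beyond 5 SD of the control wells in both duplicate plates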;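 also: TRPC4 counter screen for TRPC6 hits run under conditions tuned for TRPC6 not TRPC4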
TRPC6 block conf: mouse TRPC6 channel inhibitors, confirmation, HEK293 cells, membrane potential dye, duplicate; 43% of 3,300 active; inhibition, % at 10 µM; AID 488960, 2010; ACh-evoked depolarization; shares compounds with TRPC6 inh;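 active = fluorescence ratio falls more than 5 SD below the full-stimulation control mean, in both duplicate runs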;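 also: integrated fluorescence ratio of peak minus minimum over baseline after agonist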
TRPC6 act confirm: mouse TRPC6 channel activators, confirmation, HEK293 cells, membrane potential dye, duplicate; activation, % at 10 µM; AID 488961, 2010; 11% of 2,800 active; shares compounds with TRPC6 inh; HEK293-TRPC6 membrane potential dye fluorescence, FDSS;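 active = ratio signal rise beyond 5 SD above unstimulated control wells' mean, seen in both duplicate runs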
A number is an active result; 0 = inactive; - = no result given.

SMILES	TRPC6 act	TRPC6 inh	TRPC4 act	TRPC4 inh	TRPC4 PAM	HEK293 MPD ctr-2	HEK293 MPD ctr 2-2	TRPC4/MOR mod	TRPC4 ctr inh 2	TRPC6 block conf	TRPC6 act confirm	others
CCN(CC(=O)NCc1ccc(Cl)cc1)C(=O)CSc1ccc(Br)cc1	0	0	0	0	0	-	-	-	-	-	-
CCN1C(=O)[C@H]2[C@@H](c3ccc(-c4ccc(C(C)=O)cc4)c(OC)c3)N[C@@](Cc3ccccc3)(C(=O)OC)[C@H]2C1=O	0	0	0	0	0	-	-	-	-	-	-
CC(NCCC1(C(C)C)CCOC(C)(C)C1)c1cccs1 (stereo unspecified)	0	0	0	0	0	-	-	-	-	-	-
CC(C)CNC(=S)Nc1ccc(S(N)(=O)=O)cc1	0	0	0	0	0	-	-	-	-	-	-
O=C(c1cccc(F)c1)N1CCN(S(=O)(=O)c2ccc(C(F)(F)F)cc2)CC1	14.5	-11.8	0	-	0	0	0	0	0	61.5%	71.5%
CCCn1c(C)cc(=O)c2cc(NC(=O)c3ccccn3)ccc21	0	-11	0	0	0	-345%	126%	-58%	74%	86%	0
O=C(CSc1ncccn1)N1CCN(C(c2ccccc2)c2ccccc2)CC1	0	-7.9	0	0	0	-	-	-	-	76%	-	TRPC4 sel inh 2=0;TRPC4 spec=1.9%;HEK293 MPD ctr 2-1=0;HEK293 MPD ctr-1=1.4%
CCCn1c(=O)c2ccccc2n2c(SCCOc3ccc(OC)cc3)nnc12	0	0	0	0	0	-	-	-	-	-	-
CC1CCN(c2nc3ccc(C(=O)N4CCN(Cc5ccccc5)CC4)cc3s2)CC1	0	0	0	0	0	-	-	-	-	-	-
CN(C)CCCNc1oc(-c2cccc(Cl)c2)nc1C#N	0	-6.85	0	0	0	-	-	-	-	0	0	TRPC4 sel inh 2=0;TRPC4 spec=0;HEK293 MPD ctr 2-1=0;HEK293 MPD ctr-1=0
Cc1[nH]c2ccc(C(=O)NCc3ccccn3)cc2c1C	0	0	0	0	0	-	-	-	-	-	-
Cc1ccc(-c2cc3cccc[n+]3cc2-c2ccc(C)cc2)cc1	0	-5.75	0	0	0	-134.0%	0	-20.0%	29.0%	60.5%	0
COc1ccc(O)c(/C=N/Nc2nc3ccccc3[nH]2)c1	0	-5	0	0	0	0	0	0	0	0	0
C/C(=N\NC(=O)c1c(C)nc2ccccn12)c1ccco1	0	-5.7	0	0	0	-309%	0	-60%	36%	50%	0
Cc1onc(-c2ccccc2)c1C(=O)NNC(=S)NC(=O)c1ccc(Cl)cc1Cl	0	-5.85	375	0	0	96.5%	0	35.5%	35.5%	0	-
CCN(c1ccccc1)P(=O)(Nc1ccccc1)Nc1ccccc1	0	0	0	0	0	-	-	-	-	-	-
COc1ccc(Cn2c(-c3ccc(C)cc3)c[n+]3ccccc23)cc1	0	-6.25	0	0	0	-232.0%	0	-30.5%	48.5%	46.0%	0
CCOC(=O)C1=C(c2ccccc2)NC(=O)NC1c1ccc(O)c(OCC)c1 (stereo unspecified)	0	0	0	0	0	-	-	-	-	-	-
CCN(c1ccc(OC)cc1)S(=O)(=O)c1nnc(NC(=O)c2ccc(C)cc2)s1	0	0	0	0	0	-	-	-	-	-	-
CCOc1cc(/C=C(/C#N)C(=O)Nc2ccc(O)cc2)cc(Br)c1O	27.9	-9.71	43	0	0	831.0%	193.5%	114.0%	29.0%	0	177.0%
CCCCn1c2ccc(F)cc2c2nnc(SCCN3CCCCC3)nc21	0	-5.6	0	0	0	-74%	0	-19%	38%	0	0
O=C(/C=C/c1ccc(N2CCC(c3ccccc3)=N2)cc1)c1ccccc1	15	0	0	0	0	350%	0	80%	0	0	46%
COc1ccc(NC(=O)CN2CCC(n3c(C)nc4cc(F)ccc43)CC2)c(OC)c1	0	0	0	0	0	-	-	-	-	-	-
CN(C)c1ccc(N=Nc2ccccc2C(=O)OCC(=O)NCC2CCCCC2)cc1	0	0	0	0	0	-	-	-	-	-	-
CSc1nnc(NC(=O)c2ccc(S(=O)(=O)N3CCOCC3)cc2)s1	0	0	0	0	0	-	-	-	-	-	-
COc1ccc(C(=O)OCC(=O)Nc2sccc2C(N)=O)cc1OC	0	0	0	0	0	-	-	-	-	-	-
CCOc1ccc2[nH]c(=O)c(CN(Cc3cccs3)Cc3nnnn3C(C)(C)CC)cc2c1	0	0	0	0	0	-	-	-	-	-	-
CCN(CC)S(=O)(=O)c1cccc(C(=O)Nc2cccc(C)c2)c1	0	-5.11	0	0	0	0	0	8.0%	0	0	0
CC1(C)CC(=O)c2c(nc3ccccc3c2N)C1	0	0	0	0	0	-	-	-	-	-	-
